Source: PubChem BioAssay (several laboratories)
VLA-4 inh: inhibition in human VLA-4 binding assay, primary screen, VLA-4 allosteric modulator project, MLPCN library, flow cytometry, VLA-4 expressing cells. ligand binding flow cytometry. inhibition, % (about 7 µM as worked out from the volumes in the protocol). 330,000 tested, 0.2% active. Integrin alpha-4 (Homo sapiens), P13612; in the data active = inhibition above about 50%
Beta2AR agonist: beta2AR agonists driving receptor internalization, primary screen, cell-based, FAP fluorogen, flow cytometry; response, % (concentration not given with the values); 340,000 tested, 0.43% active; Beta-2 adrenergic receptor (Homo sapiens), P07550; AID 504454, 2011; Am2.2-beta2AR cells;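 active = response above a set limit, near 3 SD of response in nonfluorescent compounds, cut at about 42% in these data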
Target sequence (P07550 whole entry, looked up): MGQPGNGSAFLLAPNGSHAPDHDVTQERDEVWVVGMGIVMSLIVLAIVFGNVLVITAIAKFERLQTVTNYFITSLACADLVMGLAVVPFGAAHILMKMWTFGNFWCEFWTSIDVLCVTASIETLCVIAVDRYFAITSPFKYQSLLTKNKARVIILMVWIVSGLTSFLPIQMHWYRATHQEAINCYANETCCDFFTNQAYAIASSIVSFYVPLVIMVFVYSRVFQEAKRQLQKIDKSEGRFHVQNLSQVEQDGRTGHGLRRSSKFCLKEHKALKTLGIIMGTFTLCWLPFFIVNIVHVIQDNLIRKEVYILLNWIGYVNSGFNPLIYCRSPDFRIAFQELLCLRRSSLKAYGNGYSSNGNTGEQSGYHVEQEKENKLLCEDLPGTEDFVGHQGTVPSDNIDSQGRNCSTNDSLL
XBP1 UPR activ: activators of adaptive XBP1 UPR arm, primary screen, cell-based, CHO-XBP1 luciferase reporter, luminescence, uHTS; IRE1-XBP1 UPR activation; percent of tunicamycin response, DMSO as zero; activation, % at 20 µM; 330,000 tested, 0.33% active;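 active = versus positive control, 20 µM dose yields 30% or more activation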
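Material: CHO-XBP1 cells stably carrying IRE1-XBP1-driven luciferase reporter / Amount: 1000 cells per well / Compound: 20 µM, 1% DMSO / Times: 6 h treatment, 37 °C / Detection: luciferase luminescence / Measure: % activation of reporter signal versus tunicamycin and DMSO controls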
CHOP inh: inhibitors of CHOP promoter induction, primary screen, cell-based, unfolded protein response, luciferase reporter; inhibition, % at 10 µM; CHO-K1 CHOP-promoter luciferase, tunicamycin-induced, 15-18 h; 220,000 tested, 3.8% active;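 active = compounds that reduced the stress-induced luciferase reporter signal by more than about 70% of percent inhibition, limit read from the data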
CHOP UPR activ: activators of apoptotic CHOP UPR arm, primary screen, cell-based, CHO-CHOP luciferase reporter, luminescence, uHTS; AID 449763, 2010; activation, % at 10 µM; 330,000 tested, 0.34% active; UPR activation; percent of tunicamycin response over DMSO baseline;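 active = at 10 µM dose, activation of 40% or more, normalized to positive control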
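Test system: CHO-CHOP cells, stable luciferase reporter of PERK-eIF2a-CHOP signalling | Quantity: 500 CHO-CHOP cells per well | Buffer or medium: F12 plus 10% serum | Compound dosing: 10 µM single point, 0.5% DMSO | Schedule: 6 h compound treatment, 37 °C | Signal: Luciferase luminescence | Control set: Tunicamycin high control, DMSO low control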
XBP1 UPR conf: IRE1-XBP1 UPR arm activators, confirmation, cell-based, CHO-XBP1 luciferase reporter, luminescence, single concentration. activation, % at 20 µM. shares compounds with XBP1 UPR activ. 1,000 tested, 63% active;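 active = reporter signal at least 30% of the positive control's activation in two or more of four replicate wells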
Hits are given with their value; 0 = inactive; - = no result shown; ! = a repeat was not active. Many of the other results were omitted from the sample, so hits are more common in it than they were.

SMILES	VLA-4 inh	Beta2AR agonist	XBP1 UPR activ	CHOP inh	CHOP UPR activ	XBP1 UPR conf
CCOC(=O)c1cn(Cc2ccccc2)nc1-c1ccccc1	0	0	0	-	0	-
Nc1n[nH]c(N)c1N=Nc1ccc2c(c1)OCO2	0	0	0	0	0	-
N#CCCn1cc(/C=N/O)c(-c2ccc(Cl)cc2)n1	0	0	109	0	0	0
CCN1C(=O)CSC1=Nc1ccc(C(=O)O)cc1	0	0	0	-	0	-
O=C(CSCc1ccc(Br)cc1)Nc1ccc(S(=O)(=O)N2CCOCC2)cc1	0	0	0	0	0	-
O=C(Nc1cccnc1)c1sc(Nc2ccccc2F)nc1-c1ccccc1	0	0	37.5	0	0	0
Cc1c(C(=O)N2CCCCC2CCN2CCCC2=O)oc2c(F)cccc12 (stereo not drawn)	0	0	0	-	0	-
Cc1ccc2nc(Nc3nc(-c4ccccc4)cc(=O)[nH]3)nc(C)c2c1	0	0	66.8	0	0	72.3
CCOc1ccccc1-c1cc(-c2n[nH]c(=S)n2CC)c2ccccc2n1	0	0	0	0	0	-
N#CCC(=O)N/N=C/c1cn(Cc2cccc3ccccc23)c2ccccc12	0	0	130	0	0	103
CCOC(=O)c1ccc(-c2ccc3c(=O)c4ccccc4n(C)c3c2)cc1F	0	0	100	-	0	0
O=C(NCCC1=CCCCC1)C(=O)NCC(c1ccco1)N1CCN(c2ccc(F)cc2)CC1 (stereo not drawn)	0	0	31.3	87.8	0	56.2
Cc1ccc(NC(=O)CSc2nc3ccccc3c3nc4ccccc4n23)cc1	0	0	93	0	0	200
Cc1ccc2nc(Nc3nc(C)cc(-c4ccccc4)n3)[nH]c(=O)c2c1	0	0	31.2	0	0	62.4
COC(=O)c1[nH]c2cc(OC)c(OC)cc2c1/C=N/Nc1ccccc1	0	0	36	-	0	0
O=C(N[C@@H]1C/C=C\C[C@H](CC(=O)N(CCO)Cc2ccccc2)C(=O)N[C@@H](Cc2ccccc2)COC1=O)OCC1c2ccccc2-c2ccccc21	0	0	50	-	0	0
CCn1c(O)c(C(C#N)=C2N=c3ccccc3=N2)c2ccccc21	0	0	34	0	0	0
CC1CCC(C(C)C)C(OC(=O)Cn2c(-c3ccc(Br)cc3)[n+](C)c3ccccc32)C1 (stereo not drawn)	0	0	109	90!	0	108
COc1ccc(-c2csc(NC(=S)NC(=O)/C=C/c3ccccc3)n2)cc1Br	0	-	160	0	0	250
CCOC(=O)C1=C(O)/C(=C/c2cc(OC)c(OC)c(OC)c2)SC1=Nc1ccc(OC)cc1	0	0	35.9	0	0	0
c1ccc(CNc2nc(NCc3ccccc3)c3ccccc3n2)cc1	0	72	59	0	0	0
CC(C)CC(=O)Nc1nc(-c2ccc(S(=O)(=O)N3CCOCC3)cc2)cs1	-	0	0	-	0	-
CCOC(=O)c1c(C)[nH]c(C(=O)COc2ccc3ccc(=O)oc3c2)c1C	0	0	41.1	-	0	0
O=C(CN1CCN(C(=O)C2CCCO2)CC1)Nc1cc(Cl)ccc1Cl (stereo not drawn)	0	0	0	-	0	-
CCOC(=O)C1=C(C)N=C2SC(C)C(=O)N2C1c1cccc(F)c1 (stereo not drawn)	0	0	0	0	0	-
SMILES	VLA-4 inh	Beta2AR agonist	XBP1 UPR activ	CHOP inh	CHOP UPR activ	XBP1 UPR conf
O=C(CCn1c(=O)c2ccccc2n(Cc2cccnc2)c1=O)NCc1ccc2c(c1)OCO2	0	0	0	0	0	-
CCOC(=O)C1=C(C)NC(C)=C(C(=O)OCC)C1/C=C/c1ccccc1OC	0	0	0	0	0	-
O=C(C[n+]1ccccc1)Nc1nc2ccccc2s1	0	0	0	0	0	-
NC(=S)N/N=C/c1ccc(C23CC4CC(CC(C4)C2)C3)cc1	0	-	60.1	-	0	64.2
COc1ccc(OC)c(NC(=O)c2cc3oc4ccccc4c3cc2O)c1	0	0	36.8	0	0	0
COc1cc(/C=N/Nc2ccccc2)ccc1O	0	0	0	-	0	-
NC(=O)C1CCN(C(=O)C2CC(=O)N(c3ccc(F)cc3)C2)CC1 (stereo not drawn)	0	0	0	-	0	-
O=C(Cn1c2ccccc2c(=O)c2cc([N+](=O)[O-])ccc21)Nc1ccccc1Cl	0	0	118.0	0	0	80.5
CCOC(=O)c1c(C)[nH]c(C)c1C(=O)COC(=O)Cc1n[nH]c(=O)c2ccccc12	0	0	0	-	0	-
O=C(Nc1ccc2oc(-c3ccccc3Cl)nc2c1)c1cncc(Br)c1	0	0	32	71	0	80
O=C1COc2ccc(S(=O)(=O)N3CCCC3)cc2N1	0	0	0	-	0	-
CC(C)C(=O)Nc1ccc(N2CCN(C(=O)c3cccs3)CC2)cc1	0	0	0	0	0	-
COC(=O)CSc1nc(N)c2c3c(sc2n1)C(c1ccccc1)SC(c1ccccc1)C3 (stereo not drawn)	0	0	38	0	0	0
CCN=C1S/C(=C\c2cn(CC(=O)NCc3ccco3)c3ccccc23)C(=O)N1CC	0	0	116	-	0	97
COc1ccc(C(=O)NC(=S)Nc2cccnc2)cc1Cl	0	0	0	-	0	-
CC(C)N(Cc1ccccc1)C(=O)COC(=O)c1cc(S(=O)(=O)N(C)C)ccc1N1CCCC1	0	0	0	-	0	-
O=c1n(Cc2ccccc2Cl)nc2n1-c1ccccc1SC2	0	0	0	0	0	-
Cc1ccc(C(C[N+](=O)[O-])c2c(-c3ccccc3O)[nH][nH]c2=O)cc1 (stereo not drawn)	0	0	31	0	0	0
CCC/C(C#Cc1ccsc1)=C1/c2ccccc2C(=O)N1c1ccccc1	0	0	0	-	0	-
O=c1cc(CN2CCN(c3ccccc3)CC2)c2cc(O)c(-c3ccccc3)cc2o1	0	0	60	0	0	113
Cc1oc2c(O)c(O)ccc2c(=O)c1-c1ccccc1	0	0	0	0	0	-
COc1ccc(C(C(=O)NC2CCCC2)N(C(=O)c2snc(-c3ccc(F)cc3)c2N)c2ccccc2)cc1 (stereo not drawn)	0	0	32	0	0	0
CCOC(=O)c1cccc(N2CC3CNC(=O)C2(C(=O)OC)N3C)c1 (stereo not drawn)	0	0	0	-	0	-
CC(C)c1ccc(/C=C/C(=O)Nc2nc3ccc([N+](=O)[O-])cc3s2)cc1	0	0	50	0	0	32
CCOC(=O)C(CCCOc1cccc(CC)c1)C(=O)OCC	0	0	0	0	0	-
